Laboratory results: ChEMBL document CHEMBL1135638, “Synthesis, molecular modeling studies, and pharmacological activity of selective A(1) receptor antagonists” (J Med Chem, 2002)

Columns and labels:
[1] = target: T1, Adenosine receptor A1 (Bos taurus) (UniProt P28190); assay: Percent inhibition of specific [3H]CHA binding on Adenosine A1 receptor in bovine cortical membranes at 10 uM concentration; type: cell membranes
T1 sequence (whole entry): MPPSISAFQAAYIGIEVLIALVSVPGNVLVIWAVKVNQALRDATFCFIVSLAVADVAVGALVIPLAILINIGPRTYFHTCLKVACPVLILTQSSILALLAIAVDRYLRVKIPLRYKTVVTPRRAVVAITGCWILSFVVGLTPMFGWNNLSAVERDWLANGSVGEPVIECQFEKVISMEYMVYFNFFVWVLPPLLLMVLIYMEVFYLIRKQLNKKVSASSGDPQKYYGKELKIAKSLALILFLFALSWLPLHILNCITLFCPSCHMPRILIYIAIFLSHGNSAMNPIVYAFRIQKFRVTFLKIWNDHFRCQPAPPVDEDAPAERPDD

[2] = tested on: Adenosine receptor A2a (Bos taurus); assay: Percent inhibition of specific [3H]-CGS-21,680 binding to adenosine A2A receptors in bovine striatal membranes at 10 uM concentration
[3] = target: T2, Adenosine receptor A1 (Bos taurus, UniProt P28190); assay: Binding affinity at bovine Adenosine A1 receptor.
T2 sequence (P28190 whole entry): T1 sequence (whole entry)

[4] = target: T2, Adenosine receptor A1; assay: Binding affinity to Adenosine A1 receptor in bovine cortical membranes by [3H]N6-cyclohexyl adenosine displacement.; type: cell membranes
[5] = target: T2, Adenosine receptor A1; assay: Displacement of [3H]DPCPX from Adenosine A1 receptor of bovine cortical membranes without GTP
Method in brief: (§1)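 [3H]DPCPX displacement from bovine cortical membranes, method of Pirovano et al., run with and without 1 mM GTP. Values from three separate experiments, mean ± SEM.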

[6] = target: T3, Adenosine receptor A1 (Rattus norvegicus, UniProt P25099); assay: Binding affinity against rat Adenosine A1 receptor
T3 sequence (P25099 whole entry): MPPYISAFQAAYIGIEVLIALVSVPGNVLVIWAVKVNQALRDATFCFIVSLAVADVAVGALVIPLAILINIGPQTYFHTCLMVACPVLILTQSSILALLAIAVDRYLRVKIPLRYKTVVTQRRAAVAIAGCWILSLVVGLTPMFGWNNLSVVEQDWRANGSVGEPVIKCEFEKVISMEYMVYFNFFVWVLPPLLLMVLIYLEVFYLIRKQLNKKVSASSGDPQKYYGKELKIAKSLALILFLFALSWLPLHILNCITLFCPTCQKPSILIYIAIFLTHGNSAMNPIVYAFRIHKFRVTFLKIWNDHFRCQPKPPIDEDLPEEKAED

[7] = target: T2, Adenosine receptor A1; assay: Displacement of [3H]DPCPX from Adenosine A1 receptor of bovine cortical membranes with 1 mM GTP; method in brief: as §1
[8] = Compound was evaluated for the inhibition of Adenylate cyclase activity; type: functional

Structure (SMILES)	inhibition [1]	inhibition [2]	Ki [3]	also measured
CCOC(=O)c1cnc2c(cnn2/C=C/c2ccccc2)c1N1CCCC1	39%	0%		
CCCn1c(=O)c2[nH]c(C3CCC(=O)C3)nc2n(CCC)c1=O (stereo not given)			15 nM	
CCOC(=O)c1cnc2c(cnn2/C=C/c2ccccc2)c1NCCc1ccccc1	58%	2%		
CCOC(=O)c1cnc2c(cnn2CC(Cl)COc2ccccc2)c1NC1CCCCC1 (stereo not given)		1%		Ki [4]: 3710 nM
O=C(/C=C/C1=CC=CN2N=C(c3ccccc3)CC12)N1CCCC[C@H]1CCO (stereo not given in full)			0.49 nM	
CCOC(=O)c1cnc2c(cnn2/C=C/c2ccccc2)c1NC1CC1	67%	0%		
CCOCCNc1c(C(=O)OCC)cnc2c1cnn2CC(Cl)COc1ccccc1 (stereo not given)				Ki [4]: 2690 nM
CCOC(=O)c1cnc2c(cnn2/C=C/c2ccccc2)c1NC1CCCCC1	21%	0%		
CCOC(=O)c1cnc2c(cnn2/C=C/c2ccccc2)c1N1CCOCC1	40%	0%		
CCOC(=O)c1cnc2c(cnn2CC(Cl)COc2ccccc2)c1NCCc1ccccc1 (stereo not given)		5%		Ki [4]: 456 nM
CCOC(=O)c1cnc2c(cnn2CC(Cl)c2ccccc2)c1NCc1ccccc1 (stereo not given)		0%		
O=C(O)CCCn1nc(-c2c(-c3ccccc3)nn3ccccc23)ccc1=O			6.6 nM	
C[C@H](c1ccccc1)n1c2ccccc2c2c(N)nc(-c3ccccc3)nc21			2.6 nM	
CCOC(=O)c1cnc2c(cnn2/C=C/c2ccccc2)c1NCc1ccccc1	39%	2%		
CCOC(=O)c1cnc2c(cnn2CC(Cl)c2ccccc2)c1N1CCOCC1 (stereo not given)		0%		
CCOC(=O)c1cnc2c(cnn2CC(Cl)COc2ccccc2)c1NCc1ccccc1 (stereo not given)	36%	12%		
CCOC(=O)c1cnc2c(cnn2CC(Cl)c2ccccc2)c1NCCc1ccccc1 (stereo not given)				Ki [5]: 69.7 nM; Ki [6]: 73 nM; Ki [7]: 56 nM; IC50 [8]: 52.2 nM
c1ccc(-c2nc3c(NC4CCCC4)[nH]c4ccccc4c-3n2)cc1			10 nM	
CCOC(=O)c1cnc2c(cnn2CC(Cl)c2ccccc2)c1N1CCCC1 (stereo not given)				Ki [5]: 103 nM; Ki [6]: 140 nM; Ki [7]: 90 nM; IC50 [8]: 154 nM
COc1ccc(-c2nc(N)c3c(C)c(C)n(C(C)c4ccccc4)c3n2)cc1 (stereo not given)			101 nM	
CCOC(=O)c1cnc2c(cnn2CC(Cl)c2ccccc2)c1N1CCCCC1 (stereo not given)	41%	23%		

The next lines start with results.

inhibition [1]	inhibition [2]	Ki [3]	Structure (SMILES)	also measured
33%	15%		CCOC(=O)c1cnc2c(cnn2CC(Cl)COc2ccccc2)c1N1CCCC1 (stereo not given)	
	23%		CCCCNc1c(C(=O)OCC)cnc2c1cnn2CC(Cl)COc1ccccc1 (stereo not given)	Ki [4]: 1220 nM
		176 nM	Cc1nn(C)c2c(=O)[nH]c(-c3ccc(Cl)cc3N)nc12	
	34%		CCOC(=O)c1cnc2c(cnn2CC(Cl)COc2ccccc2)c1NC1CC1 (stereo not given)	Ki [4]: 1050 nM
40%	0%		CCOC(=O)c1cnc2c(cnn2CC(Cl)COc2ccccc2)c1N1CCOCC1 (stereo not given)	
51%	0%		CCOCCNc1c(C(=O)OCC)cnc2c1cnn2/C=C/c1ccccc1	
		29.5 nM	CCCSc1nc(SC(CC)C(N)=O)nc2c1ncn2-c1ccccc1 (stereo not given)	
60%	0%		CCCCNc1c(C(=O)OCC)cnc2c1cnn2/C=C/c1ccccc1	
40%	0%		CCCNc1c(C(=O)OCC)cnc2c1cnn2/C=C/c1ccccc1	
		13 nM	Nc1nc2ccc(Cl)cc2n2nc(-c3ccccc3F)nc12	
	0%		CCOC(=O)c1cnc2c(cnn2CC(Cl)c2ccccc2)c1NC1CCCCC1 (stereo not given)	Ki [4]: 1490 nM
		7.9 nM	Cc1cnc2c(NC3CCCC3)nc3ccccc3n12	
		540 nM	CN1C=NC2C(NC3CCCC3)=NC=NC21 (stereo not given)	
		600 nM	Nc1nc(-c2ccncc2)nc2c1c1c(n2-c2ccccc2)CCCC1	
		7.3 nM	FC(F)(F)c1nnc2c(NC3CCCC3)nc3ccccc3n12	
